Tested on in the first assay: not listed separately
Description: Growth inhibition of human […] cells at 10 uM after 48 hrs by SRB method. The class given is functional. Conditions: read-out: GI. A digest of the protocol:
(§1)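 NCI 56-line primary screen at a single 10^-5 M concentration. Cells grown in RPMI 1640 with 5% FBS and 2 mM L-glutamine, plated at 5000–40,000 cells/well, then preincubated for 24 h. Exposure was 48 h at 37 °C and 5% CO2. Adherent cells were fixed with cold TCA at 10% final, suspension cells at 16%. Staining used 0.4% SRB, read at 515 nm. Results are % growth inhibition relative to control.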
In general terms: The SRB assay estimates cell density from bound dye.
Turning to `O=C(CN1CCN(c2nnc(-c3ccccc3)c3ccccc23)CC1)Nc1ccc(Cl)cc1`, the inhibition of growth at 10 µM amounted to 40%.
Same read-out and setting: the figure for `O=C(CN1CCN(c2nnc(-c3ccccc3)c3ccccc23)CC1)Nc1ccccc1Cl` is 48%; for `COc1ccc(C(=O)CN2CCN(c3nnc(-c4ccccc4)c4ccccc34)CC2)cc1` it is 32%.

Tested on in the next assay: not listed separately
Description: Growth inhibition of human PC3 cells at 10 uM after 48 hrs by SRB method. The conditions noted are these: PC-3, 48 h, read-out: GI. The class given is functional. Summed up:
as §1
With `O=C(CN1CCN(c2nnc(-c3ccccc3)c3ccccc23)CC1)Nc1ccc(Cl)cc1`, the inhibition of growth at 10 µM amounted to 32%.
Still for that read-out and setting: the figure for `O=C(CN1CCN(c2nnc(-c3ccccc3)c3ccccc23)CC1)Nc1ccccc1Cl` is 45%.

Tested on in the next assay: not listed separately
Description: Growth inhibition of human UO31 cells at 10 uM after 48 hrs by SRB method. The class given is functional. The conditions noted are these: UO-31, 48 h, read-out: GI. A digest of the protocol:
(§2)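 NCI 56-line screen, single-dose primary assay at 10^-5 M. Cells grown in RPMI 1640 with 5% FBS and 2 mM L-glutamine, plated at 5000–40,000 cells/well and held 24 h at 37 °C, 5% CO2 before drug addition. Compound was given from DMSO stock, exposure 48 h, then TCA fixation and SRB staining with absorbance at 515 nm. % growth is taken relative to time-zero and untreated controls.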
Regarding `O=C(CN1CCN(c2nnc(-c3ccccc3)c3ccccc23)CC1)Nc1ccc(Cl)cc1`, the inhibition of growth at 10 µM is 34%.
Still for that read-out and setting: the figure for `O=C(CN1CCN(c2nnc(-c3ccccc3)c3ccccc23)CC1)Nc1ccccc1Cl` is 37%; for `COc1ccc(C(=O)CN2CCN(c3nnc(-c4ccccc4)c4ccccc34)CC2)cc1` it is 35%.

The test system of another assay is MDA-MB-468. Description: Growth inhibition of human MDA-MB-468 cells at 10 uM after 48 hrs by SRB method. The class given is functional. The conditions noted are these: MDA-MB-468, 48 h, read-out: GI. A digest of the protocol: as §1
As to `COc1ccc(NC(=O)CN2CCN(c3nnc(-c4ccccc4)c4ccccc34)CC2)cc1`, the inhibition of growth at 10 µM was 37%.
Same read-out and setting: the figure for `O=C(CN1CCN(c2nnc(-c3ccccc3)c3ccccc23)CC1)Nc1ccc(Cl)cc1` is 53%.
For the compound `O=C(CN1CCN(c2nnc(-c3ccccc3)c3ccccc23)CC1)Nc1ccccc1Cl`, the inhibition of growth at 10 µM was determined as 43%.
The same measure, in the same setting: the figure for `O=C(CN1CCN(c2nnc(-c3ccccc3)c3ccccc23)CC1)c1ccc(Cl)cc1` is 38%.

The test system of a further assay is K562. Description: Growth inhibition of human K562 cells at 10 uM after 48 hrs by SRB method. Format: functional. Conditions: K562, 48 h, read-out: GI. Summed up:
as §1
`O=C(CN1CCN(c2nnc(-c3ccccc3)c3ccccc23)CC1)Nc1ccc(Cl)cc1`: the inhibition of growth at 10 µM was found to be 30%.
As for `O=C(CN1CCN(c2nnc(-c3ccccc3)c3ccccc23)CC1)Nc1ccccc1Cl`, the inhibition of growth at 10 µM amounted to 33%.
Still for that read-out and setting: the figure for `COc1ccc(C(=O)CN2CCN(c3nnc(-c4ccccc4)c4ccccc34)CC2)cc1` is 30%; for `O=C(CN1CCN(c2nnc(-c3ccccc3)c3ccccc23)CC1)c1ccc(Cl)cc1` it is 33%.

The test system of a further assay is SK-MEL-2. Description: Growth inhibition of human SK-MEL-2 cells at 10 uM after 48 hrs by SRB method. The class given is functional. The conditions noted are these: SK-MEL-2, 48 h, read-out: GI. A digest of the protocol:
as §1
For the compound `O=C(CN1CCN(c2nnc(-c3ccccc3)c3ccccc23)CC1)Nc1ccc(Cl)cc1`, the inhibition of growth at 10 µM came to 33%.

Tested on in the next assay: not listed separately
Description: Growth inhibition of human HL-60(TB) cells at 10 uM after 48 hrs by SRB method. Format: functional. The conditions noted are these: HL-60, 48 h, read-out: GI. Summed up: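 NCI single-dose primary screen at 10^-5 M, 48 h exposure. Cells grown in RPMI 1640 with 5% FBS and 2 mM L-glutamine. Suspension cells fixed in situ with TCA (final 16%), stained with SRB, absorbance read at 515 nm. Percent growth inhibition calculated against time-zero and untreated control plates.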
Take `O=C(CN1CCN(c2nnc(-c3ccccc3)c3ccccc23)CC1)Nc1ccc(Cl)cc1`: the inhibition of growth at 10 µM was found to be 30%.
As to `O=C(CN1CCN(c2nnc(-c3ccccc3)c3ccccc23)CC1)Nc1ccccc1Cl`, the inhibition of growth at 10 µM was 40%.

Tested on in a further assay: not listed separately
Description: Growth inhibition of human HOP92 cells at 10 uM after 48 hrs by SRB method. Format: functional. Conditions: HOP-92, 48 h, read-out: GI. A digest of the protocol: as §1
For `O=C(CN1CCN(c2nnc(-c3ccccc3)c3ccccc23)CC1)Nc1ccccc1Cl`, the inhibition of growth at 10 µM came to 31%.

The test system of a further assay is SR. Description: Growth inhibition of human SR cells at 10 uM after 48 hrs by SRB method. The class given is functional. Conditions: read-out: GI. A digest of the protocol: as §1
On to `O=C(CN1CCN(c2nnc(-c3ccccc3)c3ccccc23)CC1)Nc1ccc(Cl)cc1`, for which the inhibition of growth at 10 µM was 40%.
Still for that read-out and setting: the figure for `O=C(CN1CCN(c2nnc(-c3ccccc3)c3ccccc23)CC1)Nc1ccccc1Cl` is 36%.

Tested on in another assay: not listed separately
Description: Growth inhibition of human UACC257 cells at 10 uM after 48 hrs by SRB method. The class given is functional. The conditions noted are these: UACC-257, 48 h, read-out: GI. Summed up: as §2
For `O=C(CN1CCN(c2nnc(-c3ccccc3)c3ccccc23)CC1)Nc1ccccc1Cl`, the inhibition of growth at 10 µM was 30%.

Tested on in a further assay: not listed separately
Description: Growth inhibition of human MOLT4 cells at 10 uM after 48 hrs by SRB method. Conditions: MOLT-4, 48 h, read-out: GI. Format: functional. A digest of the protocol:
as §1
Take `O=C(CN1CCN(c2nnc(-c3ccccc3)c3ccccc23)CC1)Nc1ccc(Cl)cc1`: the inhibition of growth at 10 µM is 41%.
The same measure, in the same setting: the figure for `O=C(CN1CCN(c2nnc(-c3ccccc3)c3ccccc23)CC1)Nc1ccccc1Cl` is 31%.
Same read-out and setting: the figure for `O=C(CN1CCN(c2nnc(-c3ccccc3)c3ccccc23)CC1)c1ccc(Cl)cc1` is 30%.

Another assay concerns NCI-H522. Description: Growth inhibition of human NCI-H522 cells at 10 uM after 48 hrs by SRB method. Conditions: NCI-H522, 48 h, read-out: GI. The class given is functional. Summed up: as §1
For the compound `COc1ccc(NC(=O)CN2CCN(c3nnc(-c4ccccc4)c4ccccc34)CC2)cc1`, the inhibition of growth at 10 µM was found to be 30%.
Same read-out and setting: the figure for `O=C(CN1CCN(c2nnc(-c3ccccc3)c3ccccc23)CC1)Nc1ccc(Cl)cc1` is 53%; for `O=C(CN1CCN(c2nnc(-c3ccccc3)c3ccccc23)CC1)Nc1ccccc1Cl` it is 42%.
The same measure, in the same setting: the figure for `COc1ccc(C(=O)CN2CCN(c3nnc(-c4ccccc4)c4ccccc34)CC2)cc1` is 35%; for `O=C(CN1CCN(c2nnc(-c3ccccc3)c3ccccc23)CC1)c1ccc(Cl)cc1` it is 57%.

Tested on in a further assay: not listed separately
Description: Growth inhibition of human IGROV1 cells at 10 uM after 48 hrs by SRB method. The conditions noted are these: IGROV-1, 48 h, read-out: GI. The class given is functional. A digest of the protocol:
as §1
For `O=C(CN1CCN(c2nnc(-c3ccccc3)c3ccccc23)CC1)Nc1ccccc1Cl`, the inhibition of growth at 10 µM is 46%.

The test system of a further assay is T47D. Description: Growth inhibition of human T47D cells at 10 uM after 48 hrs by SRB method. The class given is functional. Conditions: read-out: GI. Summed up: as §2
Turning to `COc1ccc(NC(=O)CN2CCN(c3nnc(-c4ccccc4)c4ccccc34)CC2)cc1`, the inhibition of growth at 10 µM came to 55%.
On the same count and under the same terms, the figure for `O=C(CN1CCN(c2nnc(-c3ccccc3)c3ccccc23)CC1)Nc1ccc(Cl)cc1` is 57%; for `O=C(CN1CCN(c2nnc(-c3ccccc3)c3ccccc23)CC1)Nc1ccccc1Cl` it is 58%; for `COc1ccc(C(=O)CN2CCN(c3nnc(-c4ccccc4)c4ccccc34)CC2)cc1` it is 36%.
On the same count and under the same terms, the figure for `O=C(CN1CCN(c2nnc(-c3ccccc3)c3ccccc23)CC1)c1ccc(Cl)cc1` is 41%.

The next assay deals with A498. Description: Growth inhibition of human A498 cells at 10 uM after 48 hrs by SRB method. Format: functional. Conditions: A498, 48 h, read-out: GI. Summed up: as §1
As for `O=C(CN1CCN(c2nnc(-c3ccccc3)c3ccccc23)CC1)Nc1ccc(Cl)cc1`, the inhibition of growth at 10 µM came to 36%.
